According to ChEMBL document CHEMBL1154156, “Natural tanshinone-like heterocyclic-fused ortho-quinones from regioselective Diels-Alder reaction: synthesis and cytotoxicity evaluation” (Eur J Med Chem, 2009):

Key:
[1] = Cytotoxicity against human CNE2 cells after 48 hrs by MTT assay; format: functional, cell-based, CNE-2
Method in brief: (§1)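 Human cells (GLC-82 lung adenocarcinoma; CNE2 nasopharyngeal carcinoma) were seeded at 1×10⁴ per well and incubated overnight. They were then exposed for 48 h to increasing compound concentrations (0–100). MTT (5 mg/mL stock) was added for 4 h at 37 °C, and unconverted MTT was removed before plate-reader absorbance. Runs were in quadruplicate, with viability as % of untreated control. IC50 is the concentration reducing mean viability to 50%.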

[2] = Cytotoxicity against human GLC82 cells after 48 hrs by MTT assay; format: functional, cell-based; method in brief: as §1
[3] = Homo sapiens, CNE-2, 48 h, read-out: IC50
[4] = Homo sapiens, GLC82, 48 h, read-out: IC50

Structure (SMILES)	IC50 ([1]; cne-2)	IC50 ([2]; glc82)	IC50 [1, 3] [µM]	IC50 [2, 4] [µM]
Cc1cc(C)c2c(c1)C(=O)C(=O)c1cc(C)oc1-2	ND(Insoluble)	ND(Insoluble)		
Cc1ccc(-c2coc3c2C(=O)C(=O)c2cc(C)cc(C)c2-3)cc1			23.3	12
Cc1cc(C)c2c(c1)C(=O)C(=O)c1c(-c3ccc(C)c(C)c3)coc1-2	ND(Insoluble)	ND(Insoluble)		
Cc1cc(C)c2c(c1)C(=O)C(=O)c1c(-c3ccc(Cl)cc3)coc1-2	ND(Insoluble)	ND(Insoluble)		
CC(=O)Nc1c(C)cc(C)c2c1C(=O)C(=O)c1c(-c3ccc(C)c(C)c3)coc1-2	ND(Insoluble)	ND(Insoluble)		
CC(=O)Nc1c(C)cc(C)c2c1C(=O)C(=O)c1c(-c3ccccc3)coc1-2			4.8	7.2
CC(=O)Nc1c(C)cc(C)c2c1C(=O)C(=O)c1c(-c3ccccc3C)csc1-2			4.2	
O=C1C(=O)c2c(-c3ccc(Cl)cc3)coc2-c2cccc(N3C(=O)CCC3=O)c21			2	1.6
CC(=O)Nc1c(C)cc(C)c2c1C(=O)C(=O)c1c(-c3ccc(C)cc3)coc1-2			5.6	9.5
O=C1C(=O)c2c(-c3ccccc3)csc2-c2ccccc21				20.1
Cc1cc(C)c2c(c1)C(=O)C(=O)c1c(-c3ccc(F)cc3)coc1-2	ND(Insoluble)	ND(Insoluble)		
CC(=O)Nc1c(C)cc(C)c2c1C(=O)C(=O)c1c(-c3ccccc3)csc1-2			4.1	5
Cc1cc(C)c2c(c1)C(=O)C(=O)c1c(-c3ccccc3)coc1-2			> 25	> 25
CC(=O)Nc1c(C)cc(C)c2c1C(=O)C(=O)c1c(-c3ccc(F)cc3)coc1-2				8.9
CC[C@@]1(O)C(=O)OCc2c1cc1n(c2=O)Cc2cc3cc(O)ccc3nc2-1 [HYDROXYCAMPTOTHECIN]			0.37	1.09
CC(=O)Nc1c(C)cc(C)c2c1C(=O)C(=O)c1c(-c3ccc(F)cc3)csc1-2			4.6	3.9
CC(=O)Nc1c(C)cc(C)c2c1C(=O)C(=O)c1c(-c3ccc(Cl)cc3)csc1-2			6.8	7.5
CC(=O)Nc1c(C)cc(C)c2c1C(=O)C(=O)c1c(-c3ccc(Cl)cc3)coc1-2			9.2	6
